Test results reported in ChEMBL document CHEMBL1817551, “Design of small molecule inhibitors of acetyl-CoA carboxylase 1 and 2 showing reduction of hepatic malonyl-CoA levels in vivo in obese Zucker rats” (Bioorg Med Chem, 2011).
pIC50: −log10 of the molar value. Converted amounts (≈) assume the structure as drawn.

Tests used:
Acetyl-CoA carboxylase 2 = Acetyl-CoA carboxylase 2 (Homo sapiens, UniProt O00763); test: Inhibition of human recombinant his-tagged ACC2 expressed in baculovirus/Sf9 cell assessed as inorganic phosphate formation […] measured after 1.5 hrs by Malachite green reagent method
Acetyl-CoA carboxylase 2, sequence (O00763 whole entry): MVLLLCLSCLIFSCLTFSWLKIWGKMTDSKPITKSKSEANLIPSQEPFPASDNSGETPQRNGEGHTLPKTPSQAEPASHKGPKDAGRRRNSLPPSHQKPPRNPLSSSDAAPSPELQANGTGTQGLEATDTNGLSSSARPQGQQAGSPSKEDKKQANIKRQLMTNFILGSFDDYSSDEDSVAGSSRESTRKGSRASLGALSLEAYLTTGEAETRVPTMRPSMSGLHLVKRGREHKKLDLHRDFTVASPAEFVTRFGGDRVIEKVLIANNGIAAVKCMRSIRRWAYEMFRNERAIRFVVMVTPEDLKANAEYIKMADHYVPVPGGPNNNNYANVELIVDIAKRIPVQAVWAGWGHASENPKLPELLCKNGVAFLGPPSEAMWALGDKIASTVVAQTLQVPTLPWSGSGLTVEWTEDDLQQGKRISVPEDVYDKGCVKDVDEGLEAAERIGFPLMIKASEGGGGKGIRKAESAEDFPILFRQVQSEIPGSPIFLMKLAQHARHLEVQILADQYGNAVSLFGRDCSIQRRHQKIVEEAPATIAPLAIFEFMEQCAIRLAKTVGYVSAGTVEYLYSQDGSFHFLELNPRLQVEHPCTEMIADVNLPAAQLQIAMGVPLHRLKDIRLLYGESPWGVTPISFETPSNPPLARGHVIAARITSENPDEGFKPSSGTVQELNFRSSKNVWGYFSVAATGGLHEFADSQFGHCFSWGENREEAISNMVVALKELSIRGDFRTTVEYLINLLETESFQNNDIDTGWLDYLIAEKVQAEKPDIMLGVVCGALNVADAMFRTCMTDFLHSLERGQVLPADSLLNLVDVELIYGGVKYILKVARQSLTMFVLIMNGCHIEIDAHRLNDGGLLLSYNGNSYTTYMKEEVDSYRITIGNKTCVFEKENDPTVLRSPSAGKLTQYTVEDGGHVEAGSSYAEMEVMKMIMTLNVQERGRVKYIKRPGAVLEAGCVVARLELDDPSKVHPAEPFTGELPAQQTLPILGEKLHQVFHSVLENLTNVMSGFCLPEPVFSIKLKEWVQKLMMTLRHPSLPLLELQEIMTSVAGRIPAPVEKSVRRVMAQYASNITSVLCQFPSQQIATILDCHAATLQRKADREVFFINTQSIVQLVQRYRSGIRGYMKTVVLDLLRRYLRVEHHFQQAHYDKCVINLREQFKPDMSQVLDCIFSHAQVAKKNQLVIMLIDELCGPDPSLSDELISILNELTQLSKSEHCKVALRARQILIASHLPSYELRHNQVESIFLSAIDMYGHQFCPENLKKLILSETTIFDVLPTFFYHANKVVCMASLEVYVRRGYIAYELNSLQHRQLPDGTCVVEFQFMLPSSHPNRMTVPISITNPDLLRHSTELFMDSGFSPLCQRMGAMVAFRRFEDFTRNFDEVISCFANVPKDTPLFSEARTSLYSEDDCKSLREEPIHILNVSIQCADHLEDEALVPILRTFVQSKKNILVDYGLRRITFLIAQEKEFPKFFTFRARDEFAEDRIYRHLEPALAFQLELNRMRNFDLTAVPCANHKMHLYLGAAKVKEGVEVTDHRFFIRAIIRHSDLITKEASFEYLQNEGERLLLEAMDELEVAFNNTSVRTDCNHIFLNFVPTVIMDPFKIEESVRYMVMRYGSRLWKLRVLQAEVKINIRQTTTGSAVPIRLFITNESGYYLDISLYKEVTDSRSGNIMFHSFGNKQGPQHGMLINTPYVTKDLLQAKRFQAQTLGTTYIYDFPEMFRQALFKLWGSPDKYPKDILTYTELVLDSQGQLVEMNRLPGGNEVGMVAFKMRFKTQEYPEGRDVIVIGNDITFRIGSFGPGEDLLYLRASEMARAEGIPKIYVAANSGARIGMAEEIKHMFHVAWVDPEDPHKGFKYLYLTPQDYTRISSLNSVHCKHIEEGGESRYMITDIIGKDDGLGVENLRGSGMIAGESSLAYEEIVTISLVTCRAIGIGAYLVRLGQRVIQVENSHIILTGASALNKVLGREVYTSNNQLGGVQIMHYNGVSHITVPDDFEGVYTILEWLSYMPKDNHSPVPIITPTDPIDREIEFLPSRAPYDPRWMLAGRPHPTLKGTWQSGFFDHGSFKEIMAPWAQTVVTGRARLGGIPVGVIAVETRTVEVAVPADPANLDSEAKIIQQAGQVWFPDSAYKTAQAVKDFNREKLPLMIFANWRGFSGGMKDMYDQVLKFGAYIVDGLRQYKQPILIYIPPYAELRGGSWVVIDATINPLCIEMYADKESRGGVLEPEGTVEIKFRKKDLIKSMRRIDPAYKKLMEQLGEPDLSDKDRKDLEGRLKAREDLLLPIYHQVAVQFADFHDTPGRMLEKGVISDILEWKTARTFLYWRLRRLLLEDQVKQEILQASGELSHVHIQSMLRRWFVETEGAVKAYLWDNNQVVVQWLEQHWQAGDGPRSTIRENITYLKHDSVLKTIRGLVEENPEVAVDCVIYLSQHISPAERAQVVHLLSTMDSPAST

[1] = Lipophilicity, log D of the compound; type: physicochemical; settings: octanol/water
Acetyl-CoA carboxylase 1 [2] = molecular target: Acetyl-CoA carboxylase 1 (Homo sapiens, UniProt Q13085); test: Inhibition of human recombinant his-tagged ACC1 expressed in baculovirus/Sf9 cell assessed as inorganic phosphate formation […] measured after 1.5 hrs by Malachite green reagent method
[3] = Solubility of the compound after 16 hrs by LC-UV/MS analysis; type: physicochemical
[4] = Intrinsic clearance in human liver microsome at 1 uM after 30 mins by LC-UV/MS analysis; type: ADME; settings: liver microsomes
[5] = Clearance in Sprague-Dawley rat at 3 to 5 umol/kg, iv; type: ADME, organism-based; settings: in vivo
Cytochrome P450 2C9 = Cytochrome P450 2C9 (Homo sapiens, UniProt P11712); test: Inhibition of CYP2C9; type: ADME
Cytochrome P450 3A4 = Cytochrome P450 3A4 (Homo sapiens, UniProt P08684); test: Inhibition of CYP3A4; type: ADME
Cytochrome P450 1A2 = molecular target: T1, Cytochrome P450 1A2 (Homo sapiens, UniProt P05177); test: Inhibition of CYP1A2; type: ADME
T1 sequence (P05177 whole entry): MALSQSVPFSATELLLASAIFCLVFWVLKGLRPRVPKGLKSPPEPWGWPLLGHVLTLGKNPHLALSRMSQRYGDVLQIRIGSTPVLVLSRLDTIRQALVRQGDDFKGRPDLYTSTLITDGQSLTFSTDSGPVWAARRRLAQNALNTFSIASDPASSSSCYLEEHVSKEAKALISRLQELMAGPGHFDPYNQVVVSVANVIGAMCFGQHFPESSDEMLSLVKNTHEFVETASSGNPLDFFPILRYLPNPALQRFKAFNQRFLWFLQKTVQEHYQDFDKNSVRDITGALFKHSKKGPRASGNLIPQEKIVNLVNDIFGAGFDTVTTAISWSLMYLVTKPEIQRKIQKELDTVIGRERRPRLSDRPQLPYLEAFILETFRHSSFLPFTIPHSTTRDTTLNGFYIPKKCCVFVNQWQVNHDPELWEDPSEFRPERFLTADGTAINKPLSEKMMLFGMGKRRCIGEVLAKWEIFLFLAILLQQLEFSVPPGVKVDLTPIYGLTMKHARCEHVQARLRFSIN

[6] = Fraction unbound in human plasma at 10 uM after 18 hrs by equilibrium dialysis method; type: ADME, cell-free
[7] = Clearance in C57BL/6 mouse at 5 umol/kg, iv and 10 umol/kg, po; type: ADME, organism-based; settings: in vivo
[8] = Volume of distribution in C57BL/6 mouse at 5 umol/kg, iv and 10 umol/kg, po; type: ADME, organism-based; settings: in vivo
[9] = Half life in C57BL/6 mouse at 10 umol/kg, po; type: ADME, organism-based; settings: in vivo
[10] = Oral bioavailability in C57BL/6 mouse at 10 umol/kg; type: ADME, organism-based; settings: in vivo
[11] = molecular target: Acetyl-Coenzyme A carboxylase 2 (Rattus norvegicus, UniProt Q1HEC0); test: Inhibition of ACC2 […] preincubated for 15 mins measured after 1.5 hrs using Malachite green reagent method
Acetyl-Coenzyme A carboxylase 2, sequence (Q1HEC0 whole entry): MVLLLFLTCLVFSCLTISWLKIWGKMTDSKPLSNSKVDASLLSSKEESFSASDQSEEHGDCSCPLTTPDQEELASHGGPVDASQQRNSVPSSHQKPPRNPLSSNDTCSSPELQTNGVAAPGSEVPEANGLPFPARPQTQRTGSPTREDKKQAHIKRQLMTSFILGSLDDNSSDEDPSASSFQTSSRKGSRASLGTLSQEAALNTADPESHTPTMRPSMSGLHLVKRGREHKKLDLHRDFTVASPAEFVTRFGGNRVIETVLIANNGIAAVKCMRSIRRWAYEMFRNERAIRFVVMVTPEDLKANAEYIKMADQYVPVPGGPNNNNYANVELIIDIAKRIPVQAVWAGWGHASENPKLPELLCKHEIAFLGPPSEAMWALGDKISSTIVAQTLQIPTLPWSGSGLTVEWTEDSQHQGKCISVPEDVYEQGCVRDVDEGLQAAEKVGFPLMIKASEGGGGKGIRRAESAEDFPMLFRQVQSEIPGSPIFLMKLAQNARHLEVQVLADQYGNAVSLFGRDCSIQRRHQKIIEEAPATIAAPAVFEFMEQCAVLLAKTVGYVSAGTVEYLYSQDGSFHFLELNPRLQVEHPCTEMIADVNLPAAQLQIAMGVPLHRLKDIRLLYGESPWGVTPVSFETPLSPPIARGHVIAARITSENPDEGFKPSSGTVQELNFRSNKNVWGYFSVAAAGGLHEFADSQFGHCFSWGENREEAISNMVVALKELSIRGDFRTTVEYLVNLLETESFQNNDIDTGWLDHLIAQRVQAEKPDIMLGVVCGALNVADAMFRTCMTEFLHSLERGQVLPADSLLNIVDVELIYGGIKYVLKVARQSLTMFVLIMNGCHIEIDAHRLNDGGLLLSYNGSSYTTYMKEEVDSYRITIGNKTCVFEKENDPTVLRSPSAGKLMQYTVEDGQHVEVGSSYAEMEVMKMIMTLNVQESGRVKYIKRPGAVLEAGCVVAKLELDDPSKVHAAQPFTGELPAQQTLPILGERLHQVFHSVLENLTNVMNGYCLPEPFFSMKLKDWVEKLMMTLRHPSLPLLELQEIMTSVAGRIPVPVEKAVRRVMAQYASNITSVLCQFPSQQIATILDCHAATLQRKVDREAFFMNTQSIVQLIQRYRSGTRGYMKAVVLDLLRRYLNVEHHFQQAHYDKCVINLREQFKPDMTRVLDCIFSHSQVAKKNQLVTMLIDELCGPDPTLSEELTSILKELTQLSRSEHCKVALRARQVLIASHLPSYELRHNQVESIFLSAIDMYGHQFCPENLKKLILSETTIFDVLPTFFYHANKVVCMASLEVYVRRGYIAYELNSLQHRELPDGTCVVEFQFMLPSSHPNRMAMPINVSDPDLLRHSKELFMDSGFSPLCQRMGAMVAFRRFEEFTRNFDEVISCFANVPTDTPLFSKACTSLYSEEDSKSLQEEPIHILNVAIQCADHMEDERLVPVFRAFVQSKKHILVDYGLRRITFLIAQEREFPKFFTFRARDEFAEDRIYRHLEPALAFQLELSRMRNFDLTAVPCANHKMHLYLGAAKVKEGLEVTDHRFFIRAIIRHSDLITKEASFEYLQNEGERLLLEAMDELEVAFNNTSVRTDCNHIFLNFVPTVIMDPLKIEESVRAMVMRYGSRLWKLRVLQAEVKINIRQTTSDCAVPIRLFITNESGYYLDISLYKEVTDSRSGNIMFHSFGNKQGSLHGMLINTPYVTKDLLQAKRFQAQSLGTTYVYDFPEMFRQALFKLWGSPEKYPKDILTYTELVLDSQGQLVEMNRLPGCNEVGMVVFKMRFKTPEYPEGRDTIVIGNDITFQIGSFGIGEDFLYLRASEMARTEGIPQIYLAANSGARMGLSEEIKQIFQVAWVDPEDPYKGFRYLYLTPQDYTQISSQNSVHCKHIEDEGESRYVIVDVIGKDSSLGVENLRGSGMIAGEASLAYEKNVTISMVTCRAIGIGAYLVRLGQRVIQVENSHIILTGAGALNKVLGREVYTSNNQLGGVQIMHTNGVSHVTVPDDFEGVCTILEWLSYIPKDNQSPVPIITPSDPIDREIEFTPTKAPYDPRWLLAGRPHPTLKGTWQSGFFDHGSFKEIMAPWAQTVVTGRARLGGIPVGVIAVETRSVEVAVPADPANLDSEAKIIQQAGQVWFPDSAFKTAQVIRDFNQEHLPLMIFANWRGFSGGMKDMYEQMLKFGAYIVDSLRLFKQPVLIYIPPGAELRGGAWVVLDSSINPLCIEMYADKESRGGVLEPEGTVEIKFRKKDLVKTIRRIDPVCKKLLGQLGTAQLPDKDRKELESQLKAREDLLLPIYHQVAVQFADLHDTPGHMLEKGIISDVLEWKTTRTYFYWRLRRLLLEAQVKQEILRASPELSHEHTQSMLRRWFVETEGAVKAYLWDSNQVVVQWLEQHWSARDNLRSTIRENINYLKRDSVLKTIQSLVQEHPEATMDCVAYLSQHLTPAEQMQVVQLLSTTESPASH

Rattus norvegicus = test: Antiobesity activity in obese Zucker rat assessed as reduction in hepatic malonyl-coA level, iv administered 2 hrs; type: functional; design: scale not given: the % may be the effect or the level left
Outline: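 Obese Zucker rats were anaesthetized with Inactin (180 mg/kg ip), tracheotomized and fitted with carotid and jugular catheters. After 1.5 h post-surgery stabilization at 37.5 °C, compound or vehicle was infused iv; lean vehicle controls were included. Hepatic malonyl-CoA was measured by ion-pair HPLC–negative ESI MS/MS against a ¹³C₃ internal standard and related to plasma free exposure (fu×Cp/rat ACC2 IC50).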

Acetyl-CoA carboxylase 1 [12] = molecular target: Acetyl-CoA carboxylase 1 (Rattus norvegicus, UniProt P11497); test: Inhibition of rat ACC1 assessed as inorganic phosphate generation preincubated for 5 mins measured after 1.5 hrs using Malachite green reagent method
CYP2C19 = CYP2C19 (Homo sapiens, UniProt P33261); test: Inhibition of CYP2C19 at 13 uM; type: ADME
CYP2D6 = CYP2D6 (Homo sapiens, UniProt P10635); test: Inhibition of CYP2D6 at 13 uM; type: ADME
CYP1A2 = molecular target: T2, CYP1A2 (Homo sapiens, UniProt P05177); test: Inhibition of CYP1A2 at 13 uM; type: ADME
T2 sequence (P05177 whole entry): T1 sequence (P05177 whole entry)

CYP2C9 = CYP2C9 (Homo sapiens, UniProt P11712); test: Inhibition of CYP2C9 at 13 uM; type: ADME
CYP3A4 = CYP3A4 (Homo sapiens, UniProt P08684); test: Inhibition of CYP3A4 at 13 uM; type: ADME

| SMILES | pIC50 (Acetyl-CoA carboxylase 2) | logD [1] | pIC50 (Acetyl-CoA carboxylase 1 [2]) | further results |
| --- | --- | --- | --- | --- |
| CC(C)(C)OC(=O)NC[C@H]1CC[C@H](CNS(=O)(=O)c2cc(-c3ccccc3)nc3ccccc23)CC1 | 6.16 | – | – | – |
| CC(C)(C)OC(=O)NC[C@H]1CC[C@H](CNC(=O)c2cc(-c3cn[nH]c3)nc3ccccc23)CC1 | 6.24 | 3.5 | 5.64 | – |
| CC(C)(C)OC(=O)NC[C@H]1CC[C@H](CNC(=O)c2cc(N3CCNCC3)nc3ccccc23)CC1 | – | 2.9 | 4.89 | – |
| CN(C)CCn1cc(-c2cc(C(=O)NC[C@H]3CC[C@H](CNC(=O)OC(C)(C)C)CC3)c3ccccc3n2)cn1 | – | 3.6 | 5.89 | – |
| CC(C)(C)OC(=O)NC[C@H]1CC[C@H](CNC(=O)c2cc(-c3ccccc3)nc3[nH]ccc23)CC1 | 6.11 | 4.7 | – | – |
| Cc1cc(C(=O)NC[C@H]2CC[C@H](CNC(=O)OC(C)(C)C)CC2)cc(-c2ccccc2)n1 | – | 5.3 | – | – |
| CC(C)(C)OC(=O)NC[C@H]1CC[C@H](CNC(=O)c2cc(-c3cccc(CN)c3)nc3ccccc23)CC1 | 7.28 | 3.4 | 6.62 | solubility at 16 h [3]: 8 µM (≈ 4.02 µg/mL); microsomal CLint at 1 µM [4]: 14 µL/min/mg; clearance [5]: 104 mL/min/kg; pIC50 (Cytochrome P450 2C9): 6.10; pIC50 (Cytochrome P450 3A4): 5.62; pIC50 (Cytochrome P450 1A2): 5.40 |
| CCOC(=O)NC[C@H]1CC[C@H](CNC(=O)c2cc(N3CCC(CCN(C)C)CC3)nc3ccccc23)CC1 | 5.85 | 2.6 | 5.10 | – |
| CC(C)(C)OC(=O)NC[C@H]1CC[C@H](CNC(=O)c2cc(N3CCC(CCN4CC(O)C4)CC3)nc3ccccc23)CC1 | – | 3.6 | 6.00 | solubility at 16 h [3]: 80 µM (≈ 46.4 µg/mL); fraction unbound at 18 h, 10 µM [6]: 0.033; microsomal CLint at 1 µM [4]: 16 µL/min/mg; clearance [5]: 70 mL/min/kg; clearance [7]: 33 mL/min/kg; Vd [8]: 3.6 L/kg; half-life [9]: 4.3 h; bioavailability [10]: 135%; pIC50 [11]: 6.82; Activity (Rattus norvegicus): 50%; pIC50 (Acetyl-CoA carboxylase 1 [12]): 6.60 |
| CC(C)(C)OC(=O)NC[C@H]1CC[C@H](CNC(=O)c2ccnc(-c3ccccc3)c2)CC1 | – | 4.7 | – | – |
| CC(C)(C)OC(=O)NC[C@H]1CC[C@H](CNC(=O)c2cc(-c3ccncc3)nc3ccccc23)CC1 | – | 4.4 | 5.96 | solubility at 16 h [3]: < 1 µM; microsomal CLint at 1 µM [4]: 146 µL/min/mg |
| CC(C)(C)OC(=O)NC[C@H]1CC[C@@H](CNC(=O)c2cc(-c3ccccc3)nc3ccccc23)CC1 | 6.00 | – | – | – |
| CN(C)CCN1CCN(c2cc(C(=O)NC[C@H]3CC[C@H](CNC(=O)OC(C)(C)C)CC3)c3ccccc3n2)CC1 | 6.14 | 3.4 | 5.28 | solubility at 16 h [3]: 73 µM (≈ 40.4 µg/mL); microsomal CLint at 1 µM [4]: < 12 µL/min/mg; inhibition at 13 µM (CYP2C19): < 50%; inhibition at 13 µM (CYP2D6): < 50%; inhibition at 13 µM (CYP1A2): < 50%; inhibition at 13 µM (CYP2C9): < 50%; inhibition at 13 µM (CYP3A4): < 50% |
| O=C(c1cc(-c2ccccc2)nc2ccccc12)N1CCN(Cc2ccc3c(c2)OCO3)CC1 | 5.44 | – | – | – |
| CN(C)CCC1CCN(c2cc(C(=O)NC[C@H]3CC[C@H](CNC(=O)OC4CCOCC4)CC3)c3ccccc3n2)CC1 | – | 2.3 | – | – |
